Series [1] in a line: Drug distribution in acidic vesicles intracellular compartments of MDCK cells incubated for 1 hrs by LysoTracker Red DND-99 staining based confocal microscopy. The class given is ADME, cell-based, Canis lupus familiaris. Conditions: dog. In short, it runs like this:
(§1)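 MDCK cells were pre-stained with 100 nM LysoTracker Red for 1.5 h and washed. They were then given 5 μM NBD-labelled lipopeptide in phenol-red-free DF-12 at 37 °C, 5% CO2. Confocal imaging with a 20× objective was done at 10 min, 30 min, 1 h, 2 h and 4 h. Peptide was read in the FITC channel and acidic compartments in the red channel, with colocalization assessed on merged images.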

Series [2] can be described thus: Drug distribution in acidic vesicles intracellular compartments of MDCK cells incubated for 4 hrs by LysoTracker Red DND-99 staining based confocal microscopy. Conditions: dog. Type of series: ADME, cell-based, Canis lupus familiaris. A digest of the protocol:
as §1

Series [3] concerns Influenza A virus. Put plainly: Antiviral activity against influenza A virus Hong Kong/8/1968(H3N2) infected in HEK293T cells assessed as inhibition of viral replicon activity incubated for 30 hrs by dual-Glo luciferase assay. Type of series: functional, organism-based. A digest of the protocol: (§2)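 HEK293T cells (2.5 × 10^4/well) transfected with plasmids for NP, PB1, PB2, PA plus p0LN-S-Luc firefly and pRL-SV40 Renilla reporters; serially diluted compound added 6 h post-transfection, luciferase read after 30 h by Dual-Glo. Activity = firefly/Renilla ratio; % inhibition normalized to positive and negative controls, curve-fitted; three independent measurements.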
A general note: Replicon systems follow genome replication, usually without infectious particles.

Series [4] deals with Influenza A virus. Put plainly: Antiviral activity against Influenza A virus (A/Puerto Rico/8/1934(H1N1)) infected in HEK293T cells assessed as inhibition of viral replicon activity incubated for 30 hrs by dual-Glo luciferase assay. The class given is functional, organism-based. A digest of the protocol:
as §2

Series [5] can be described thus: Drug distribution in cell membrane of MDCK cells incubated for 0.5 hrs by confocal microscopy. Conditions: dog. Type of series: ADME, cell-based, Canis lupus familiaris. A digest of the protocol: as §1
The next series has as its system Lipid bilayer. Put plainly: Binding affinity to POPC LUV liposome system at 15 uM. A digest of the protocol:
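Isothermal titration calorimetry at 25 °C. POPC large unilamellar vesicles (13 mM in the syringe) were titrated into peptide in the cell (15 μM) over 20 injections, 120 s apart, with stirring at 750 rpm. The binding constant was derived from the heat released during peptide–lipid binding.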

The test system of series [6] is Middle East respiratory syndrome-related coronavirus. Put plainly: Antiviral activity against MERS-CoV pseudovirus infected in human HuH7 cells treated with 30 mins pre-treated pseudovirus/compopund mixture and measured after 48 hrs by luciferase reporter assay. Type of series: functional, organism-based. In short, it runs like this: (§3)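 Serially diluted peptide premixed with MERS-CoV pseudovirus 30 min at 37 °C, then added to Huh-7 cells; medium replaced at 12 h postinfection and cells cultured a further 48 h at 37 °C before luciferase read-out.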
On the technique in general: In a reporter assay the amount or activity of a reporter protein is the signal.

Series [7] relates to Influenza A virus. Put plainly: Antiviral activity against Influenza A virus (A/Puerto Rico/8/1934(H1N1)) infected in HEK293T cells assessed as inhibition of viral replicon activity up to 40 uM incubated for 30 hrs by dual-Glo luciferase assay. The class given is functional, organism-based. A digest of the protocol:
as §2

Series [8] concerns Middle East respiratory syndrome-related coronavirus. The experiment in a line: Antiviral activity against MERS-CoV pseudovirus infected in human HuH7 cells treated with 30 mins pre-treated pseudovirus/compopund mixture up to 40 uM and measured after 48 hrs by luciferase reporter assay. The class given is functional, organism-based. In short, it runs like this: as §3

Active and inactive are the calls of the source. No cut-off for these calls is given here. Where a SMILES comes first, the peptide text is derived from it. [ ]: non-standard residue; d: D form. The star is where a group is joined. Palmitoyl = CCCCCCCCCCCCCCCC(=O)*; X1 = O=[N+]([O-])c1ccc(*)c2onnc12; βAla = NCCC(=O)O

These results are taken from ChEMBL document CHEMBL4196194, “De Novo Design of α-Helical Lipopeptides Targeting Viral Fusion Proteins: A Promising Strategy for Relatively Broad-Spectrum Antiviral Drug Discovery” (J Med Chem, 2018).

For the compound `CCCCCCCCCCCCCCCC(=O)NCCCC[C@H](NC(=O)CCNC(=O)[C@H](CCCCN)NC(=O)[C@H](CCCCN)NC(=O)[C@H](CCC(N)=O)NC(=O)[C@@H](NC(=O)[C@H](CCC(=O)O)NC(=O)[C@H](CCC(=O)O)NC(=O)[C@@H](NC(=O)[C@H](CCCCN)NC(=O)[C@H](CCCCN)NC(=O)[C@H](CCC(N)=O)NC(=O)[C@@H](NC(=O)[C@H](CCC(=O)O)NC(=O)[C@H](CCC(=O)O)NC(=O)[C@@H](NC(=O)[C@H](CCCCN)NC(=O)[C@H](CCCCN)NC(=O)[C@H](CCC(N)=O)NC(=O)[C@@H](NC(=O)[C@H](CCC(=O)O)NC(=O)[C@H](CCC(=O)O)NC(=O)[C@@H](NC(=O)[C@H](CCCCN)NC(=O)[C@H](CCCCN)NC(=O)[C@H](CCC(N)=O)NC(=O)[C@@H](NC(=O)[C@H](CCC(=O)O)NC(=O)[C@H](CCC(=O)O)NC(=O)[C@@H](NC(=O)[C@H](CCCCN)NC(=O)[C@H](CCCCN)NC(=O)[C@H](CCC(N)=O)NC(=O)[C@@H](NC(=O)[C@H](CCC(=O)O)NC(=O)[C@H](CCC(=O)O)NC(=O)[C@@H](NC(=O)CCNc1ccc([N+](=O)[O-])c2nnoc12)[C@@H](C)CC)[C@@H](C)CC)[C@@H](C)CC)[C@@H](C)CC)[C@@H](C)CC)[C@@H](C)CC)[C@@H](C)CC)[C@@H](C)CC)[C@@H](C)CC)[C@@H](C)CC)C(N)=O` ({X1-βAla}-IEEIQKKIEEIQKKIEEIQKKIEEIQKKIEEIQKK[βAla]K(Palmitoyl)-NH2), the Drug uptake result in [1], in [2] and in [5] was “Active” in each case. The inhibition result in the series with Influenza A virus [3] and in the series on Influenza A virus [4] was “Active” in each case.
On to `CC[C@H](C)[C@H](NC(C)=O)C(=O)N[C@@H](CCC(=O)O)C(=O)N[C@@H](CCC(=O)O)C(=O)N[C@H](C(=O)N[C@@H](CCC(N)=O)C(=O)N[C@@H](CCCCN)C(=O)N[C@@H](CCCCN)C(=O)N[C@H](C(=O)N[C@@H](CCC(=O)O)C(=O)N[C@@H](CCC(=O)O)C(=O)N[C@H](C(=O)N[C@@H](CCC(N)=O)C(=O)N[C@@H](CCCCN)C(=O)N[C@@H](CCCCN)C(=O)N[C@H](C(=O)N[C@@H](CCC(=O)O)C(=O)N[C@@H](CCC(=O)O)C(=O)N[C@H](C(=O)N[C@@H](CCC(N)=O)C(=O)N[C@@H](CCCCN)C(=O)N[C@@H](CCCCN)C(=O)N[C@H](C(=O)N[C@@H](CCC(=O)O)C(=O)N[C@@H](CCC(=O)O)C(=O)N[C@H](C(=O)N[C@@H](CCC(N)=O)C(=O)N[C@@H](CCCCN)C(=O)N[C@@H](CCCCN)C(=O)N[C@H](C(=O)N[C@@H](CCC(=O)O)C(=O)N[C@@H](CCC(=O)O)C(=O)N[C@H](C(=O)N[C@@H](CCC(N)=O)C(=O)N[C@@H](CCCCN)C(=O)N[C@@H](CCCCN)C(=O)NCCC(=O)N[C@@H](CCCCNC(C)=O)C(N)=O)[C@@H](C)CC)[C@@H](C)CC)[C@@H](C)CC)[C@@H](C)CC)[C@@H](C)CC)[C@@H](C)CC)[C@@H](C)CC)[C@@H](C)CC)[C@@H](C)CC` (Ac-IEEIQKKIEEIQKKIEEIQKKIEEIQKKIEEIQKK[βAla]K(Ac)-NH2), for which the result (in the series with Lipid bilayer; in series [6]; in series [8]) was inactive. Moreover, the inhibition entry in the series with Influenza A virus [7] was “inactive”.
